PAD4 FP inh: PAD4 (human) enzyme inhibition | inhibition, % at 6.36 µM | actives 0.41% (n = 330,000) | recombinant PAD4, RCA probe fluorescence polarization | AID 485272;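 active means percent inhibition above a cutoff equal to the mean of all tested compounds plus 3 SD, cut at about 15% in these data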;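 further: 0% = PAD4 with RCA probe and DMSO and 100% = probe without PAD4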
TCR-CD3 inh: human TCR-CD3 binding inhibition. TAMRA-labeled TCR probe fluorescence, biochemical. inhibition, % at 9.4 µM. actives 0.37% (n = 360,000); in the data active means inhibition above about 19%;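 further: recombinant mutant TCR 2C K166C tagged with TAMRA read by polarization; 0% = receptor in buffer alone and 100% = receptor with positive control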
PRMT1 FP inh: blocks human protein arginine methyltransferase 1 | Q99873 | recombinant PRMT1, activity-based probe fluorescence polarization | inhibition, % at 2.79 µM | actives 1.3% (n = 370,000) | AID 652257;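 active means inhibition above about 21% made by adding two undisclosed values, limit read from the data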
Target sequence (Q99873 whole entry, looked up): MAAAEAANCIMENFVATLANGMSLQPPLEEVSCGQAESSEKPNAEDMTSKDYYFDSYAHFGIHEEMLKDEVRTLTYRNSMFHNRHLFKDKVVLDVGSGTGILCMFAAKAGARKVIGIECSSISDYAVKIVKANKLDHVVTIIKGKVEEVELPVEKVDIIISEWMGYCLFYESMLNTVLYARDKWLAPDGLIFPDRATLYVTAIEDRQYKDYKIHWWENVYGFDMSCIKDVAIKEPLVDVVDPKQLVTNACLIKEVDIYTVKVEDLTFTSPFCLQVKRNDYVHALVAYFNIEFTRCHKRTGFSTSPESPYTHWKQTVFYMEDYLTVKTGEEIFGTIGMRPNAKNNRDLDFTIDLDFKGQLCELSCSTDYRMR
mABHD4 FP: inhibitors of mouse ABHD4; Q8VD66; purified mABHD4, FP-Rh probe fluorescence polarization; inhibition, % at 8.92 µM; actives 0.54% (n = 370,000); AID 720543;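 active means inhibition exceeding the mean over every tested compound plus 3 SD, cut at about 30% in these data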;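 further: 0% = plate median of compound wells and 100% = S159A mutant with DMSO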
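system = mouse ABHD4 enzyme, wild type | medium = HEPES pH 7.0, NaCl, Pluronic buffer | also added = FP-Rh probe | incubation = Enzyme–compound pre-incubation 45 min, then probe 60 min, both 25 °C | technique = fluorescence polarization, excitation 525 nm, emission 598 nm, BODIPY TMR filters | controls = S159A mutant high control, sample median low control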
HTRA1 inh: HTRA1 (human) protease inhibition; actives 0.5% (n = 340,000); recombinant HTRA1, FP-rhodamine activity-based probe, fluorescence polarization; inhibition, % at 5.96 µM; in the data active means inhibition above about 36%;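 further: 0% = enzyme with DMSO and 100% = wells lacking enzyme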
SIAE primary: human SIAE inhibition, primary screen. Q9HAT2. SIAE FP-Rh probe binding, fluorescence polarization. inhibition, % at 9.66 µM. actives 0.69% (n = 370,000). AID 1053197;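 active means inhibition above a cutoff: mean of compounds within the control limits plus 3 SD of those, cut at about 17% in these data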;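 further: 0% = plate median of compound wells and 100% = probe without SIAE protein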
PRMT1 inh conf: PRMT1 (human) inhibition, FP confirmation; AID 687036; actives 42% (n = 3,300); inhibition, % at 2.79 µM; recombinant His-PRMT1, activity-based probe fluorescence polarization; shares compounds with PRMT1 FP inh;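 active means mean inhibition across replicates above the hit cutoff derived for the earlier primary screen, cut at about 22% in these data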
* hit, by the source's call; · = no result shown. Hits are enriched below; roughly 2.9% of the tested compounds scored in any of these assays.

SMILES	PAD4 FP inh	TCR-CD3 inh	PRMT1 FP inh	mABHD4 FP	HTRA1 inh	SIAE primary	PRMT1 inh conf
O=C(Cn1sc2ccccc2c1=O)Nc1ccccc1	·	4.9	86.7*	10.1	-1.3	5.1	89.5*
COC(=O)c1ccc(CCc2cc(O)ccc2O)cc1	·	·	·	·	5.3	·	·
Clc1ccc(C2Nc3cccc4cccc(c34)N2)cc1	1.5	1.0	8.9	7.1	3.0	1.3	·
CCCOc1ccc(NC(=O)CC2C(=O)OCC3CCCCN32)cc1 (centres undefined)	-3.0	4.8	35.7*	3.0	4.5	-1.7	2.6
O=C1CCCC(=O)C1CS(=O)(=O)c1ccccc1	-2.4	-4.3	44.3*	4.8	-1.0	-4.0	27.4*
O=C(NC1CCCCN(Cc2cccc(F)c2)C1=O)c1cccc(C(F)(F)F)c1 (centres undefined)	·	·	-4.0	-2.8	·	5.9	·
CC(=O)Nc1ccc(N2C(C(C)=O)=NN(c3ccccc3)C2c2cccs2)cc1 (centres undefined)	-5.6	-1.4	0.5	-1.8	-1.5	9.9	·
O=C(CCNc1cccc(F)c1)c1cccc([N+](=O)[O-])c1	-2.4	1.1	40.8*	1.9	-5.0	-3.3	27.1*
COc1ccc(C(=O)Nc2cc(Cl)c(Br)cc2C(=O)O)cc1	·	·	-2.5	-42.4	·	-28.5	·
O=C(Nc1ccc2ccccc2c1)C1CC2CCC1C2 (centres undefined)	·	·	-2.9	-16.7	·	-0.4	·
CCCN1CCc2c(sc(NC(=O)c3ccc(S(=O)(=O)N4CCN(C(=O)OCC)CC4)cc3)c2C(N)=O)C1	-1.4	-0.3	-12.1	-1.6	-5.9	-2.3	·
COc1ccc(S[C@]2(C(=O)N(C)C)CC(=O)N(C(=O)c3ccccc3)[C@@H]2c2ccc(OC)cc2)cc1	·	·	84.2*	-6.7	·	0.9	72.1*
COc1cccc(Cn2ncc3c4sc(S(C)=O)cc4n(C)c3c2=O)c1 (centres undefined)	·	·	5.3	5.5	·	0.6	·
CCN=C1SC(C(=O)Nc2cccc(C)c2)CC(=O)N1CC (centres undefined)	4.7	-7.0	7.4	-10.5	-0.2	-1.9	·
CCOC(=O)C(NC(=O)c1ccccc1)=C1C=C(C)OC(C)=C1	-6.5	5.0	0.1	3.2	0.0	2.4	·
O=C1CCCC2=C1C(c1cccc(Br)c1)n1nc(-c3ccco3)nc1N2 (centres undefined)	3.7	1.1	37.3*	-6.8	-5.5	-11.3	5.8
O=C(Nc1ccccc1)Nc1c(F)cccc1F	2.5	7.9	2.5	-7.4	-1.6	-3.2	·
COc1ccc(C2C3=C(N=C4SCC(=O)N42)c2ccccc2CC3)cc1OC (centres undefined)	10.3	-0.4	54.5*	-3.8	-6.7	-5.3	18.7
Cc1ccc(CNC(=O)CSc2nccn(-c3ccc(C)c(F)c3)c2=O)cc1	-1.3	-1.2	36.9*	4.8	-8.7	1.3	18.8
O=C(NCC(F)(F)F)c1ccc(S(=O)(=O)N2CCN(C(=O)C3CCCO3)CC2)cc1 (centres undefined)	-1.0	8.2	70.5*	9.8	0.3	1.3	0.8
CC1(C)Cc2c(C#N)c(N)sc(=S)c2CS1	1.6	3.5	30.7*	7.5	14.8	1.7	41.3*
CCOC(=O)c1c(C)[nH]c(C)c1S(=O)(=O)N1CCOCC1	-1.7	6.9	-3.2	-4.6	1.2	-8.6	·
Cc1cccc(/C=N/n2c(COc3ccccc3)n[nH]c2=S)c1	·	-6.4	27.8*	-15.8	4.1	4.3	13.1
COc1ccc(NC(=O)c2sc3nc(-c4cccnc4)ccc3c2N)cc1	1.3	4.9	-1.8	4.9	3.1	2.1	·
CN1OC[C@@H]2CN(C(=S)Nc3cc(C(F)(F)F)cc(C(F)(F)F)c3)[C@H](c3ccccc3Br)C[C@@H]21	·	-6.3	7.2	-8.1	·	-3.3	·
O=C1CCC[C@H]2C[C@H](NCc3cccc(F)c3)CC[C@]23CCCN13	·	·	1.3	-4.5	·	-2.8	·
COc1ccc(N2CCCC2)c(NC(=O)c2ccc([N+](=O)[O-])o2)c1	-17.0	-0.6	38.6*	11.3	5.5	15.2	3.4
COc1ccc2cc(C3CC(c4ccco4)=NN3S(=O)(=O)c3ccccc3)c(Cl)nc2c1 (centres undefined)	-0.6	-0.1	29.4*	-11.3	-54.4	-1.2	1.6
COc1ccc(NC(=O)N(CCc2c(C)[nH]c3ccccc23)Cc2cccs2)cc1OC	·	·	3.7	4.6	·	10.1	·
